Fewer inactive variants are shown than the library holds.
B1: tRNA (parent)
chain: GUUCCGUUGGCGUAAUGGUAACGCGUCUCCCUCCUAAGGAGAAGACUGCGGGUUCGAGUCCCGUACGGAACG

Variants of: B1
Assay: yeast fitness relative to wild type (ratio to wild type); higher = fitter; tRNA-Arg(CCU), competitive growth, 37 C, YPD
In short: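 Changes in genotype frequencies gave Darwinian fitness relative to wild type. Frequencies were read by 100-nucleotide paired-end sequencing of gene amplicons before and after pooled Saccharomyces cerevisiae strains, carrying tRNA-Arg(CCU) gene variants at the native locus, were competed in YPD at 37°C for 24 hours in six replicates. A genotype was kept only with ≥ 100 starting reads, and estimates < 0.5 were set to 0.5.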

Point of comparison: GUUCCGUUGGCGUAAUGGUAACGCGCCCCCCUCCUAAGGAGAAGACUGCGGGUUCGAGUCCCGUACGGAGCG, yeast fitness 0.73. Against it:
- GUUCCGUUGGCGUAAUGGUAACGCGCCUCCCCCCUAAGGAGAAGACCGCAGGUUCGAGUCUCGAACGGAACG — lower, ≤ 0.5
- GUUCCGUUGGCGUAAUGGUAACGCGCCUCCCUCCUAAGGAGAAGACUGCGGGCUCGAAUCCCGUACGGAACG — lower, 0.686
- GUUCCGUUGGCGUAAUGGUAACGCGCCUCCCUCCUAAGGAGAAAACUGCGGGUUCGAGUCCCGUACGGAACG — higher, 0.945
- GUUCCGUUGGCGUAAUGGUAACGCGCCUCCCUCCUAAGGAGAACACUGCGGGUUCGAGUCCCGUACGGAACG — higher, 0.77
- GUUCCGUUGGCGUAAUGGUAACGCGCCUCCCUCCAAAGGAGAAGACAGCGGGUACGAGUCCCGUACGGAACG — lower, ≤ 0.5
- GUUCCGUUGGCGUAAUGGUAACGCGCCUCCCUCCUAAAGAGACGACUGCGGGUUCGAGUCCCGUCCGGAACG — lower, ≤ 0.5
- GUUCCGUUGGCGUAAUGGUAACGCGGCUGCCUCCUAAGGAGAAGACUGCGGGUUCGAGUCCUGUACGGAGCG — lower, 0.61
- GUUCCGUUGGCGUAAUGGUAACGCGCCUCCCUCCUAAGGAGAAGACUGCGCGUUCGAGUCCCGUACGGAACG — lower, 0.663
- GUUCCGUUGGCGUAAUGGUAACGCGCCUCCCUCCUAAGGAAAAGACCGCGGGUUCGAGUCGUGUACGGAACG — lower, ≤ 0.5
- GUUCCGUUGGCGUAAUGGUAACGCGGCUCCCUCCUAAGGGGAAGACUGCGGGUUCGAGGCCAGUACGGAACG — lower, ≤ 0.5
- GUUCCGUUGGCGUAAUGGUAACGCGCCCCCCUCGUAAGGAGAAGACUGCGGGUUCGAGACCCGUUCGGAACG — lower, ≤ 0.5
- GUUCCGUUGGCGUAAUGGUAACGCGGUUCCCUCCUAAGGAGAAGACUGCGGGUUCGAGUCCCGUACGGUACG — lower, 0.696
- GUUCCGUUGGCGUAAUGGUAACGCGCCUCCCUCCUAAGGAGAAGACUGCGGGUUCGACUCCCGUACGGCACG — lower, 0.697
- GUUCCGUUGGCGUAAUGGUAACGCGCCUCCCACUUAACGAGAAGACUGCGAGUUCGCGUCCCGUACGGAACG — lower, 0.653
- GUUCCGUUGGCGUAAUGGUAACGCGCCUCCCACUUAACGAGAAGACUGCGGGUUCGAGUCCCGUACGGAACG — lower, 0.525
- GUUCCGUUGGCGUAAUGGUAACGCGCCUCCCUCCUAAGGAGAAGACGGCCGGUUCGAGUCCCGUAAGGAACG — lower, 0.685
- GUUCCGUUGGCGUAAUGGUAACGCGCCUCCCUCCUAAGGAGAAGACUACGGGUUUGAGUCCCGUACGGAACG — lower, 0.561
- GUUCCGUUGGCGUAAUGGUAACGCGCCUCCCUCCUAAGGAGAAGACUGCGGGUUCGAGGCCCGUACGGAACG — higher, 0.862
- GUUCCGUUGGCGUAAUGGUAACGCGCCUCCCUCCUAAGGAGAAGACUACGGGUUCGGGUCGCGUACGGAACG — lower, 0.501
- GUUCCGUUGGCGUAAUGGUAACGCGGCUAGGUCCUAAGGAGAAGACUGCGGGUUCGAGACCCGUACGGAACG — lower, 0.533
- GUUCCGUUGGCGUAAUGGUAACGCGCCUCCCUCCUAAGGAGAAGACUGCGGGUUCCCGUCCCGUACGGAACG — lower, ≤ 0.5
- GUUCCGUUGGCGUAAUGGUAACGCGCCUCCCUCCUAAGAAGAAGACUGCGGGUUCGAGUCCCGUACGGAACG — lower, 0.698
- GUUCCGUUGGCGUAAUGGUAACGCGGCUCCCUCCUAAGGAGAAGGUUGCGGGGUCGAGUCCCGUAUGGUACG — lower, 0.582
- GUUCCGUUGGCGUAAUGGUAACGCGGCUCUCUCCUAAGGAGAAGACUGCGGAUUCGAGUCCCGUACGGAACG — lower, 0.519
- GUUCCGUUGGCGUAAUGGUAACGCGGCUCCCUCCUAAGGAGAAGACUGCGGGUUCGAGUCCCGUACGGAACG — higher, 0.971
- GUUCCGUUGGCGUAAUGGUAACGCGGCUCCCUCCUAAGGAGAAGGUUGCAGGGUCGAGUCCCGUAUGGUACG — lower, ≤ 0.5
- GUUCCGUUGGCGUAAUGGUAACGCGGGUCCCUCCUAAGGAGAAGACAGCGGGUUCGAGUCCUGUACGGAACG — lower, ≤ 0.5
- GUUCCGUUGGCGUAAUGGUAACGCGGCUCCCUCCUAAGGAGCAGACUGCGGGUUCGAGUCUCGUACGGAACG — lower, 0.684
- GUUCCGUUGGCGUAAUGGUAACGCGGCUCCCUCCUUAGGAGAAGACGGCGGGUUCGAGUCCCGUACGGAACG — lower, 0.626
- GUUCCGUUGGCGUAAUGGUAACGCGGCUCCCUCCUAAGGAGAAGUCUGCAGGUUAGAGUCCCGUACGGAACG — lower, ≤ 0.5
- GUUCCGUUGGCGUAAUGGUAACGCGCCUCCCUCCUAAGGAGAAGACUGCGGGUUCGAGUCCCGUACAGAACG — higher, 0.762
- GUUCCGUUGGCGUAAUGGUAACGCGCCUCCCUCCUAAGGAGAAGACUGCGGGUUCGAGUCCCGUACCGAACG — higher, 0.833
- GUUCCGUUGGCGUAAUGGUAACGCGGCUCCCUCCUACGGAGGACGCUGUGGGUUCGAGUCCCGUUCGGAACG — lower, ≤ 0.5
- GUUCCGUUGGCGUAAUGGUAACGCGCCUCCCUCCUAAGGAGAAGACUGCGGGUUCGAGUCCCCUACGGAACG — higher, 0.76
- GUUCCGUUGGCGUAAUGGUAACGCGCCUCCCUCCUAAGAAGAAGACUGCGGGUUCGAGCCCCGUACGGAACG — lower, 0.604
- GUUCCGUUGGCGUAAUGGUAACGCGCCUCCCUCCUAAGCAGAAGACUGCGGGUUAGAGUGCCGUACGGAACG — lower, ≤ 0.5
- GUUCCGUUGGCGUAAUGGUAACGCGGCUCCCUCCUAAGGAGAAGACUGCGGGUUCGAGUCCCGUGCGGAACG — higher, 0.971
- GUUCCGUUGGCGUAAUGGUAACGCGGCUCCCUCCUAAGGAGAAGACUGCGGGUUCGAGUCCCGUACGGUACG — higher, 0.919
- GUUCCGUUGGCGUAAUGGUAACGCGCCUCCCUCCUAAGGAGAAGACCGCGGGUUCGAGUCCCGUACGGAACG — higher, 0.952
- GUUCCGUUGGCGUAAUGGUAACGCGGCUCCAUCCUAAGGAGAAGACUGCGGGUUCGAGUCCCGUACGGAACG — higher, 0.804
- GUUCCGUUGGCGUAAUGGUAACGCGGCUCACUCCUAAGGAGAAGACUGCGGGUUCGAGUCCCGUACGCAACG — lower, 0.531
- GUUCCGUUGGCGUAAUGGUAACGCGCCUCCCUCCUAAGGAGAAAACUGCGGGUUCGAGUCCCGUACGGAUCG — lower, 0.657
- GUUCCGUUGGCGUAAUGGUAACGCGGCUCCCUCCUGAGGAGAAGACUGCGGGUUCGAGUCCCGUACGGAGCG — lower, 0.652
- GUUCCGUUGGCGUAAUGGUAACGCGGUUCCCUCCUAAGGAGAAGACUGCCGGUUCGAGUCCCGUACGGAACG — lower, ≤ 0.5
- GUUCCGUUGGCGUAAUGGUAACGCGCCUCCCCCCUAAGGAGAAGACUGCGGGUUCGAGUCCCGUAUGGAACG — lower, 0.676
- GUUCCGUUGGCGUAAUGGUAACGCGGCUCCCUCCUCAGGAGAAGACUGCGGGUUCGAGUCCCGUAAGGAACG — lower, ≤ 0.5
- GUUCCGUUGGCGUAAUGGUAACGCGGCUCCCUCCUGAGGAGAAGACUGCGGGUUCGAGUCCCGUACGAGACG — lower, 0.626
- GUUCCGUUGGCGUAAUGGUAACGCGGGUCCCUUCUAAGCAGAAGACUGUGGGUUCGAGUCCCGUACGGAACG — lower, ≤ 0.5
- GUUCCGUUGGCGUAAUGGUAACGCGCCUCCCUCCUAAGGAGAAGACUGCGGAUUCGAGUCCCGUACGGAACG — higher, 0.748
- GUUCCGUUGGCGUAAUGGUAACGCGGCUCCCUCCUAAGGAGAAGACUGCGGGUUCGAGUCCCGUACGGACCG — higher, 0.924
- GUUCCGUUGGCGUAAUGGUAACGCGGCUCCCUCCUAAGGAGCAGACUGCGGGUUCGAGUCCCGUACGGAACG — higher, 1.03
- GUUCCGUUGGCGUAAUGGUAACGCGCCUCCCUCCUAAGGAGAAGACUGCGGAUUCGAGUCCCGUACGGACCG — lower, ≤ 0.5
- GUUCCGUUGGCGUAAUGGUAACGCGCCCCCCUCCUCAGGAGAAGACUGCGGGUUCGAGUCCCGUACGGAACG — lower, ≤ 0.5
- GUUCCGUUGGCGUAAUGGUAACGCGCCUCCCUCCCAAGGAGAAGACUGCCGAUUCGAGUCCCGUACGGAACG — lower, ≤ 0.5
- GUUCCGUUGGCGUAAUGGUAACGCGCCUCCCACUUAACGAGAAGACUGCGAGUUCGCGUCCCGUAUGGAACG — lower, 0.66
- GUUCCGUUGGCGUAAUGGUAACGCGCCGCCCUCUUAAAGAGAAGACUGCGGGUUCGAGUCCCGUACGGAACG — lower, ≤ 0.5
- GUUCCGUUGGCGUAAUGGUAACGCGGGUCCCACCUAAGGUGAAGACUGCGGGUUCGAGUCCCGUACGGAACG — lower, ≤ 0.5
- GUUCCGUUGGCGUAAUGGUAACGCGCCUCCCUCCUAAGGAGAAGACUGCAGGUUCGAGACCCGUACCGAACG — lower, ≤ 0.5
- GUUCCGUUGGCGUAAUGGUAACGCGGCUCCCUCCUAAGGAGAGGACUGCGGGUUCGAGUCCCGUACGGAACG — higher, 0.895
- GUUCCGUUGGCGUAAUGGUAACGCGCCUCCCUCCUAAGGAGAAGACUGCGGGUUCAAGUCCCGUACGGAACG — higher, 0.895
- GUUCCGUUGGCGUAAUGGUAACGCGCCAGCCUCCUAAGGAGAAGACUGCGGGUUCGAGUCCCGUACGGUACG — lower, ≤ 0.5
- GUUCCGUUGGCGUAAUGGUAACGCGCCUCCCUCCCAAGGAGAAGACUGUGGGUUCGUGUCCCGUACGGAACG — lower, 0.656
- GUUCCGUUGGCGUAAUGGUAACGCGCCUCCCACUUAACGAGAAGACUGCGAGUUCGCGUCCCGUCCGGAACG — lower, ≤ 0.5
- GUUCCGUUGGCGUAAUGGUAACGCGGCUCCCUCCUAAGGAGAAGUCUGCGGGUUCGAGUCCCGUACGGAACG — higher, 0.789
- GUUCCGUUGGCGUAAUGGUAACGCGCCUCCCUCCUAAGGAGAAGACUGCUGGUUCGAGUCCCGUACGGAACG — higher, 0.733
- GUUCCGUUGGCGUAAUGGUAACGCGCCUCCCUCCUAAGGAGAAGACUGCCGGUUCGAGUCCCGUACGGAACG — higher, 0.732
- GUUCCGUUGGCGUAAUGGUAACGCGGCUCCCUCCUUAGGAGAAGACGGCGGGUUCGAGUCCUGUACGCAACG — lower, ≤ 0.5
- GUUCCGUUGGCGUAAUGGUAACGCGCCUCCCUCCUAAGGACAAGAAUGCGGGUUCGAGUCCCGUACGGAACG — lower, 0.627
- GUUCCGUUGGCGUAAUGGUAACGCGCCUCCCUCCUAAGGAGAAAACUGCGGGUUCGAGUCCCGUACGUAACG — lower, 0.533
- GUUCCGUUGGCGUAAUGGUAACGCGGCUCCCUCCUACGGAGGACGCUGCGGGUUCGAGUCCCGUACGGAACG — lower, ≤ 0.5
- GUUCCGUUGGCGUAAUGGUAACGCGCCUCCCUCCUAAGGAGAAGACUGCGGGAUCGAGUCCCGUACGGAACG — lower, 0.706
- GUUCCGUUGGCGUAAUGGUAACGCGCCUCCCCCCUAGGGAGAAGACUGGGGGUUCGAGUCCCGUACGGAACG — lower, ≤ 0.5
- GUUCCGUUGGCGUAAUGGUAACGCGGUUCCCUCCUAAGGAGAAGACUGCGGGUUCGAGUCCCGUACGGAUCG — lower, ≤ 0.5
- GUUCCGUUGGCGUAAUGGUAACGCGCCUCCCUCCUAAGGAGAAGACUACGGGUUCGAGUCCCGUACGGAACG — higher, 1.05

Source: the RNAGym collection of RNA variant scans (doi:10.1126/science.aae0568)
